Assays:
T47D = assay: Cytotoxicity against human T47D cells after 2 days by cell counting kit-8 analysis; type: functional, cell-based; conditions: 48 h
Outline: (§1)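 Cells grown per supplier's instructions, seeded at 2-4 × 10⁴ cells/well and incubated overnight in medium with 10% FBS at 37 °C, 5% CO₂. On day 2, after 4 h FBS starvation, medium was replaced with medium containing graded compound concentrations. Absorbance read at 450 nm. IC50 from a four-parameter logistic fit. Three independent experiments in triplicate, mean ± S.D.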

HCT-15 = assay: Cytotoxicity against human HCT15 cells after 2 days by cell counting kit-8 analysis; type: functional, cell-based; conditions: HCT-15, 48 h; outline: as §1
DU-145 = assay: Cytotoxicity against human DU145 cells after 2 days by cell counting kit-8 analysis; type: functional, cell-based; conditions: DU-145, 48 h; outline: as §1
HEK293 = assay: Cytotoxicity against human HEK293 cells after 2 days by cell counting kit-8 analysis; type: cell-based; conditions: HEK293, 48 h; outline: as §1
[1] = biological target: DNA topoisomerase 2-alpha (Homo sapiens) (UniProt P11388); assay: Inhibition of human DNA topoisomerase-2alpha-mediated relaxation of supercoiled pBR322 at 20 uM after 30 mins using ethidium bromide staining by agarose gel electrophoresis
Outline: (§2)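 200 ng supercoiled pBR322 with 1 unit human topo IIα, with or without compound. Buffer was 10 mM Tris-HCl pH 7.9, 50 mM NaCl, 5 mM MgCl₂, 1 mM EDTA, 1 mM ATP and bovine serum albumin. Incubated 30 min at 30 °C, stopped with EDTA. Products run on 1% agarose gel, 25 V, 4 h, TAE buffer. Compound stocks 20 mM in DMSO.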

[2] = biological target: DNA topoisomerase 2-alpha (Homo sapiens) (UniProt P11388); assay: Inhibition of human DNA topoisomerase-2alpha-mediated relaxation of supercoiled pBR322 at 100 uM after 30 mins using ethidium bromide staining by agarose gel electrophoresis; outline: as §2
[3] = biological target: T1, DNA topoisomerase 1 (Homo sapiens) (UniProt P11387); assay: Inhibition of recombinant human DNA topoisomerase-1-mediated relaxation of supercoiled pBR322 at 20 uM after 30 mins using ethidium bromide staining by agarose gel electrophoresis
T1 sequence (whole entry): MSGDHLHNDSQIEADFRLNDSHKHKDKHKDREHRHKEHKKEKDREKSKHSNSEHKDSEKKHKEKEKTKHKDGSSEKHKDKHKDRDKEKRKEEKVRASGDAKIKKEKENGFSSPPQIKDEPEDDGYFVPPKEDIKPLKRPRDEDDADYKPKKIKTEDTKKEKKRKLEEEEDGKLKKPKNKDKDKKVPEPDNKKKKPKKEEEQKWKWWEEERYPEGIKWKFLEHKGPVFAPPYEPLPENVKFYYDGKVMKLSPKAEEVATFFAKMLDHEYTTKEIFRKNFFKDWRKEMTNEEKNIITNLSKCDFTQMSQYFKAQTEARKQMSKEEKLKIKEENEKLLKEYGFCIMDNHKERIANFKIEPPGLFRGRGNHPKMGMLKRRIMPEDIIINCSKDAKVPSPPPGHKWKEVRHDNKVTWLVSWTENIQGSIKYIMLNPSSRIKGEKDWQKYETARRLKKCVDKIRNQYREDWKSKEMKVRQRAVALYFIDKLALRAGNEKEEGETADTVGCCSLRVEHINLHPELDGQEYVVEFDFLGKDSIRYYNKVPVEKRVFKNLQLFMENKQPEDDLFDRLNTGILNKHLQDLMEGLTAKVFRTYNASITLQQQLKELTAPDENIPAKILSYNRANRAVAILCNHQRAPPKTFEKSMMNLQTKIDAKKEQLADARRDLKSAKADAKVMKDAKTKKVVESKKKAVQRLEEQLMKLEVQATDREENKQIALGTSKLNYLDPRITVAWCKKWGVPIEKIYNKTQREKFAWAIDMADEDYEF
Outline: (§3)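 Compounds from 20 mM DMSO stocks. 100 ng pBR322 plasmid DNA with 1 unit recombinant human topo I, with or without compound, 37 °C for 30 min. Relaxation buffer was 10 mM Tris-HCl pH 7.9, 150 mM NaCl, 0.1% BSA, 1 mM spermidine. Relaxation of supercoiled DNA assessed by gel imaging.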

[4] = biological target: T1, DNA topoisomerase 1 (Homo sapiens); assay: Inhibition of recombinant human DNA topoisomerase-1-mediated relaxation of supercoiled pBR322 at 100 uM after 30 mins using ethidium bromide staining by agarose gel electrophoresis; outline: as §3

Chain of DNA topoisomerase 2-alpha (Homo sapiens) (P11388 whole entry): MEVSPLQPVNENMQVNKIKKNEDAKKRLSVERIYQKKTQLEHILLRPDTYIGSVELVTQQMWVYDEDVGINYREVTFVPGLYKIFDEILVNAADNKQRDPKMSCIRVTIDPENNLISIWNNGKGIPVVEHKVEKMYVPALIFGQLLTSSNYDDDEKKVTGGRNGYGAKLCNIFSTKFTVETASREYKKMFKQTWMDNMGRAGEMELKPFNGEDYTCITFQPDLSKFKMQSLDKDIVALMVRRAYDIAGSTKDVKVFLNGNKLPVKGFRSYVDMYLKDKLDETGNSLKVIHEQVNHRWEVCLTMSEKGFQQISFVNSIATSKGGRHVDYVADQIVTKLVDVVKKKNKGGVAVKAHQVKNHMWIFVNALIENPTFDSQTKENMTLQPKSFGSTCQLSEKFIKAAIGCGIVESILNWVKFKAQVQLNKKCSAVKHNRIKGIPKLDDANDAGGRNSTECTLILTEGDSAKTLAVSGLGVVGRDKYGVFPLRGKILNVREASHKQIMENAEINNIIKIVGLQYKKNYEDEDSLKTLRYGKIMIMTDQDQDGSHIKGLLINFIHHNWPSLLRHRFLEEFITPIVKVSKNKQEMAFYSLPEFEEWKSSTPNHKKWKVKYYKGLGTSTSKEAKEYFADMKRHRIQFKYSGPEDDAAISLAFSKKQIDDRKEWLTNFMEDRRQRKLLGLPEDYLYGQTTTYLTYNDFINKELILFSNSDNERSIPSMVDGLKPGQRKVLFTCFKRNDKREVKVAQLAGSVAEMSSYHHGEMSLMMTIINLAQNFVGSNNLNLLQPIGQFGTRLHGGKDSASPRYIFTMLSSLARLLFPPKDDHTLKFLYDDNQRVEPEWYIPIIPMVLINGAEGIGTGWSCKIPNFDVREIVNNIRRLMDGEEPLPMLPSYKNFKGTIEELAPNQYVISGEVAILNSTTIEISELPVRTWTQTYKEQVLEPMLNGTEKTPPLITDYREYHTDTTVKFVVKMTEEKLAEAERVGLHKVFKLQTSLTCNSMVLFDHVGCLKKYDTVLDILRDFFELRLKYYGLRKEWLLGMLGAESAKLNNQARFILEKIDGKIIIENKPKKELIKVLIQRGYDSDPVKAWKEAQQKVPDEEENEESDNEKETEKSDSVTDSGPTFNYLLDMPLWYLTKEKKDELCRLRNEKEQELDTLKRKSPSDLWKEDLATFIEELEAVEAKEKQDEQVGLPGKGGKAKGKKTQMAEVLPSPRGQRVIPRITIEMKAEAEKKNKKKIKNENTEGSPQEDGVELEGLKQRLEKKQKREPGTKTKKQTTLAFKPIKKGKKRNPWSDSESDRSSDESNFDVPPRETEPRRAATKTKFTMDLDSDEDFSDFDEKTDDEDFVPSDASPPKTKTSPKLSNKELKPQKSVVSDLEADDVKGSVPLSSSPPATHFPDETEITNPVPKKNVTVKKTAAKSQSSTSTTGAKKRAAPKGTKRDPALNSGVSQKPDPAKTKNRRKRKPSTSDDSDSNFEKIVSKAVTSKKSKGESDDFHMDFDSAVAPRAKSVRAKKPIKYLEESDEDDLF

Structure (SMILES) | IC50 (T47D) | IC50 (HCT-15) | IC50 (DU-145) | IC50 (HEK293) | inhibition [1] | inhibition [2] | inhibition [3] | inhibition [4]
Oc1cccc(-c2cc(-c3ccc(Cl)cc3)nc(-c3ccccn3)c2)c1 | 13.9 µM | 13.5 µM | 8.09 µM | 14 µM | 13.1% | 59.4% | 0% | 30%
Oc1ccc(-c2cc(-c3ccc(Cl)cc3)nc(-c3ccsc3)c2)cc1 | 5.49 µM | 6.24 µM | 6.94 µM | 4.86 µM | 67.1% | 83.6% | 30.7% | 47.7%
Oc1ccc(-c2cc(-c3cccnc3)nc(-c3cccc(Cl)c3)c2)cc1 | 25.7 µM | 21.3 µM | 22.9 µM | 25.7 µM | 0% | 46.9% | 0% | 55.2%
Oc1ccc(-c2cc(-c3ccccc3)nc(-c3ccc(Cl)cc3)c2)cc1 | 4.27 µM | 6.92 µM | 7.27 µM | 4.81 µM | 44.6% | 80.9% | 55.2% | 68%
Oc1ccc(-c2cc(-c3cccc(Cl)c3)nc(-c3ccccn3)c2)cc1 | 27.9 µM | 28.2 µM | 35.2 µM | 25.4 µM | 0% | 67.5% | 0% | 59.4%
Oc1ccc(-c2cc(-c3ccc(Cl)cc3)nc(-c3cccs3)c2)cc1 | 6.45 µM | 6.47 µM | 7.66 µM | 4.52 µM | 22% | 77.2% | 0% | 38.8%
Oc1ccc(-c2cc(-c3cccc(Cl)c3)nc(-c3cccs3)c2)cc1 | 5.35 µM | 5.05 µM | 5.74 µM | 2.72 µM | 0% | 72.4% | 0% | 52.4%
Oc1cccc(-c2cc(-c3ccc(Cl)cc3)nc(-c3ccsc3)c2)c1 | 11.5 µM | 8.85 µM | 11.6 µM | 11.2 µM | 38.3% | 71.6% | – | 11.7%
Oc1cccc(-c2cc(-c3ccc(Cl)cc3)nc(-c3ccco3)c2)c1 | 10.5 µM | 10.2 µM | 11.4 µM | 8.19 µM | 16.7% | 63.8% | – | 27.1%

Source: ChEMBL document CHEMBL2169746, “Design, synthesis, and antitumor evaluation of 2,4,6-triaryl pyridines containing chlorophenyl and phenolic moiety” (Eur J Med Chem, 2012)
